The text below walks through data of ChEMBL document CHEMBL1148422, “N-isoquinolin-5-yl-N'-aralkyl-urea and -amide antagonists of human vanilloid receptor 1” (Bioorg Med Chem Lett, 2004).

For experiment [1], the target named is T1, Transient receptor potential cation channel subfamily V member 1 (Homo sapiens, UniProt Q8NER1). The experiment in a line: Antagonistic activity towards human vanilloid receptor subtype 1 expressed in HEK293 cell […], as inhibition of agonist-induced intracellular [Ca2+] levels. In kind it is functional, cell-based.
Experiment [2] concerns the target T1, Transient receptor potential cation channel subfamily V member 1. The experiment in a line: Binding affinity towards human vanilloid receptor subtype 1 expressed in HEK293 cell membrane using [3H]-RTX as radioligand. In kind it is cell membranes. In outline: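 Membranes from hVR1/HEK293 cells homogenized twice with a Polytron in 20 mM HEPES pH 7.4 with 5.8 mM NaCl, 320 mM sucrose, 2 mM MgCl2, 0.75 mM CaCl2 and 5 mM KCl. Spun at 3000 rpm for 10 min; supernatant spun at 18,000 rpm for 20 min; pellet taken up in assay buffer.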

T1 sequence (Q8NER1 whole entry): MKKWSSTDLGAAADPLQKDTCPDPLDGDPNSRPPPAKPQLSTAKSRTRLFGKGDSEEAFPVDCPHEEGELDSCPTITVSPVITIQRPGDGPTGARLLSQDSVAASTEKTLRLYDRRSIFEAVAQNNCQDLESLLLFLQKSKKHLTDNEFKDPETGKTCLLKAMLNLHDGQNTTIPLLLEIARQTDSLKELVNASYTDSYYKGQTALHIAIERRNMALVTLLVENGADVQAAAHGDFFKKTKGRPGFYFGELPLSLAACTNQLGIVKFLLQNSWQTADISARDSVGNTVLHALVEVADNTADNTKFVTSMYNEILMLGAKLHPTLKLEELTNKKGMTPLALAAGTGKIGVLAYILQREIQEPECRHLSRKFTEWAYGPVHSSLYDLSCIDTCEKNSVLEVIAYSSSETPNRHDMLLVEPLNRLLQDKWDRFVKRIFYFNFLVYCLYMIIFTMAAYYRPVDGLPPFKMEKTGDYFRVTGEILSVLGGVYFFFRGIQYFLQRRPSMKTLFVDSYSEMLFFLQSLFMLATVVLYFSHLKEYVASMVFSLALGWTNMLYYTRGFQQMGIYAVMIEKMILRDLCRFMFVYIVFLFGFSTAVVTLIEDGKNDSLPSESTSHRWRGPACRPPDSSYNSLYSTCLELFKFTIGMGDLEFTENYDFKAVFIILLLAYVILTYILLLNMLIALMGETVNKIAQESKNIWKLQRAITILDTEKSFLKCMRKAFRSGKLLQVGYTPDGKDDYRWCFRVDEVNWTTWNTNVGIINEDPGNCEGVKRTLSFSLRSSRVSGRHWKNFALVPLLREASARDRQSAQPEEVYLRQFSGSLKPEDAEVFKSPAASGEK

In turn, `O=C(NCc1ccc(OC(F)(F)F)cc1)Nc1cccc2cnccc12` returned a concentration for half-maximal inhibition (IC50) in experiment [1] of 3 nM. Also, the Ki in experiment [2] turned out to be 1.3 nM.

In experiment [1], `O=C(NCc1ccc(Cl)cc1)Nc1cccc2cnccc12` gave an IC50 of 6 nM. As to `CCCCCc1ccc(C(=O)Nc2cccc3cnccc23)cc1`, the IC50 in experiment [1] came to 2400 nM. The compound further showed a Ki in experiment [2] of 71 nM. `O=C(NCc1ccc(Cl)c(C(F)(F)F)c1)Nc1cccc2cnccc12` displayed an IC50 in experiment [1] of 6 nM. Further, the inhibitory constant (Ki) in experiment [2] was 0.8 nM. Consider `O=C(NCCc1ccc(C(F)(F)F)cc1)Nc1cccc2cnccc12`, for which, in experiment [1], the IC50 stood at 19 nM. The compound also gave a Ki in experiment [2] of 22 nM.

As for `O=C(NCCc1ccc(Cl)c(Cl)c1)Nc1cccc2cnccc12`, the IC50 in experiment [1] was 10 nM. In addition, the affinity in experiment [2], expressed as Ki, was 17 nM. `O=C(NCCc1ccccc1)Nc1cccc2cnccc12` came in with a half-inhibitory concentration (IC50) in experiment [1] of 1000 nM. The compound `COc1ccc(CCNC(=O)Nc2cccc3cnccc23)cc1` returned an IC50 in experiment [1] of 680 nM. `O=C(NCc1ccc(C(F)(F)F)cc1)Nc1cccc2cnccc12`: the IC50 in experiment [1] was determined as 3 nM. This compound returned an inhibition constant Ki in experiment [2] of 5 nM. The matching figures for `O=C(Nc1ccc(Cl)c(Cl)c1)Nc1cccc2cnccc12`: 170 nM and 17 nM. In experiment [1], `O=C(CCc1ccc(C(F)(F)F)cc1)Nc1cccc2cnccc12` had a half-inhibitory concentration (IC50) of 38 nM. The compound also had a Ki in experiment [2] of 60 nM.

`CCC(C)(C)c1ccc(CCC(=O)Nc2cccc3cnccc23)cc1` gave an IC50 in experiment [1] of 13 nM. This compound gave a Ki in experiment [2] of 4 nM. Compound `O=C(NCc1ccc(Cl)c(Cl)c1)Nc1cccc2cnccc12` gave an IC50 in experiment [1] of 4 nM. The same compound returned a Ki in experiment [2] of 9 nM.

Take `CC(C)(C)c1ccc(/C=C/C(=O)Nc2cccc3cnccc23)cc1`: the concentration for half-maximal inhibition (IC50) in experiment [1] came to 5 nM. The inhibitory constant (Ki) in experiment [2] is 1.2 nM. In turn, `O=C(NCCc1ccc(OC(F)(F)F)cc1)Nc1cccc2cnccc12` came in with an IC50 in experiment [1] of 11 nM.

`CCCCc1ccc(NC(=O)Nc2cccc3cnccc23)cc1`: the IC50 in experiment [1] stood at 490 nM. Also, in experiment [2], the affinity, expressed as Ki, was 330 nM.

As for `O=C(/C=C/c1ccccc1)Nc1cccc2cnccc12`, in experiment [1], the IC50 is 1500 nM. Consider `O=C(Nc1cccc(C(F)(F)F)c1)Nc1cccc2cnccc12`, for which, in experiment [1], the IC50 turned out to be 32 nM. The compound further yielded a Ki in experiment [2] of 19 nM.

On to `O=C(NCCc1cccc(C(F)(F)F)c1)Nc1cccc2cnccc12`, for which the IC50 in experiment [1] amounted to 19 nM. In turn, `CC(C)(C)c1ccc(CCC(=O)Nc2cccc3cnccc23)cc1` displayed an IC50 in experiment [1] of 410 nM. Moreover, the Ki in experiment [2] worked out at 11 nM. Compound `O=C(Nc1cc(C(F)(F)F)cc(C(F)(F)F)c1)Nc1cccc2cnccc12` had an IC50 in experiment [1] of 32 nM. The compound further came in with a Ki in experiment [2] of 1.4 nM. The matching figures for `O=C(NCc1cccc(C(F)(F)F)c1)Nc1cccc2cnccc12`: 11 nM and 23 nM. In turn, `CC(C)(C)c1ccc(CNC(=O)Nc2cccc3cnccc23)cc1` yielded a half-maximal inhibitory concentration (IC50) in experiment [1] of 3 nM. The compound also returned a Ki in experiment [2] of 0.3 nM.

In experiment [1], `COc1ccc(CNC(=O)Nc2cccc3cnccc23)cc1` yielded an IC50 of 45 nM. In experiment [1], `CC(C)(C)c1ccc(CCNC(=O)Nc2cccc3cnccc23)cc1` yielded an IC50 of 3 nM.
